Experimental data of several laboratories.
Target: Interleukin-1 receptor-associated kinase 3 (IRAK3, Homo sapiens, UniProt Q9Y616)
Sequence (Q9Y616 1-596, as in one of the studies): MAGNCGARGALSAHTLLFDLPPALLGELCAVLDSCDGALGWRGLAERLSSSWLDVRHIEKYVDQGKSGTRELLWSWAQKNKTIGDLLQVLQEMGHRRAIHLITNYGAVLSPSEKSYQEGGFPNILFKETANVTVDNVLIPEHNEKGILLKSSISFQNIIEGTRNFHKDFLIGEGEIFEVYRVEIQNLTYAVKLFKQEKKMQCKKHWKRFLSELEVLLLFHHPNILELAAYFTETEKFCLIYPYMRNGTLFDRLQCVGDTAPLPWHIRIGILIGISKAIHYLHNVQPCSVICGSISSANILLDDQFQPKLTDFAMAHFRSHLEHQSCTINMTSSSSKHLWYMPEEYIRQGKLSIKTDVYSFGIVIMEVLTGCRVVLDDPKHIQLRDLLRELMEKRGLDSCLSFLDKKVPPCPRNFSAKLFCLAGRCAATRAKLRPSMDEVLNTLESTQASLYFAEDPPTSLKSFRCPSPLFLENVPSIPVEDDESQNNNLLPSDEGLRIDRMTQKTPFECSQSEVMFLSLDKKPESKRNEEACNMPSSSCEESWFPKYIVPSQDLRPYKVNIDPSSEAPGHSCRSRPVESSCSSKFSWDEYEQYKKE

SMILES | observed | method | concentration | remaining binding [%]
c1cnn2ncc(-c3ccnc(N4CCC45COC5)n3)c2c1 | binding |  | 1 µM | 36
C[C@H](NC(=O)c1cnc2n1[C@](C)(Cc1ccc(C#N)cc1)C(=O)N2c1cc(Cl)c(F)c(Cl)c1)C(=O)NC1(c2ccccn2)CC1 | cell-free assay | competition with immobilised ligand | 1 µM | 100
Nc1ncc2c(n1)-c1c([nH]c3ccc(C#CC4CC4)cc13)CCCC2 | binding | competition with immobilised ligand | 1 µM | 71
O=C(c1ccc(Nc2ncc(Cl)c(-c3ccc(Cl)s3)n2)cc1)N1CCC(N2CCCC2)CC1 | binding | competition with immobilised ligand | 1 µM | 1.6
N[C@@H]1CCN(c2nccc(-c3cnn4ncccc34)n2)C1 | binding |  | 1 µM | 100
C[C@@H](c1ccc(-n2cnc3c(N)ncnc32)cc1)N1CCc2nn(C)c(Cc3ccccc3)c2C1=O | binding | competition with immobilised ligand | 0.1 µM | 79
Cc1cnc(Nc2ccc(C(=O)N3CCC(N4CCCC4)CC3)cc2)nc1-c1cc2ccccc2s1 | binding | competition with immobilised ligand | 1 µM | 5.3
CN(CCCC(F)(F)F)c1nccc(-c2cnn3ncccc23)n1 | binding |  | 1 µM | 94
C=CC(=O)N1CCC(C(=O)NCC(=O)N2CCN(c3nc(-c4cnc(N)nc4C(F)F)nc(N4CCOCC4)n3)CC2)CC1 | binding | competition with immobilised ligand | 1 µM | 89
Cn1nc(C(F)(F)F)cc1-c1cnc(N2CCc3cc(S(=O)(=O)Nc4c(F)cc(Cl)cc4F)cc(N4CCCC4=O)c32)nc1 | cell-free assay | competition with immobilised ligand | 1 µM | 100
COc1cnc(Nc2cccc(S(N)(=O)=O)c2)nc1N1CCN(c2ccccc2)CC1 | binding | competition with immobilised ligand | 1 µM | 100
CCOCCn1cc(C(=O)Nc2ccc(-n3nc(-c4cccnc4)cc3C(F)(F)F)cn2)ccc1=O | cell-free assay | competition with immobilised ligand | 1 µM | 100
CCN1CCN(Cc2ccc(C(=O)Nc3ccc(C)c(Oc4ccc5c(c4)CC(=O)N5)c3)cc2C(F)(F)F)CC1 | binding | competition with immobilised ligand | 1 µM | 100
CN(C)c1nccc(-c2cnn3ncccc23)n1 | binding |  | 1 µM | 100
CNC(=O)Nc1ccc2c(c1)CC[C@@]21OC(=O)N(CC(=O)N(Cc2ccc(F)cc2)[C@@H](C)C(F)(F)F)C1=O | cell-free assay | competition with immobilised ligand | 1 µM | 95
O=C(NCC1CCOCC1)c1n[nH]cc1NC(=O)c1c(F)cccc1F | binding | competition with immobilised ligand | 1 µM | 92
CN(C(=O)c1ccccc1)c1cc(N(C)c2ccc3c(c2)CCc2ccc(C(=O)NCCN4CCOCC4)cc2C3=O)ccc1F | cell-free assay | competition with immobilised ligand | 1 µM | 91
C[C@H]1CCN(c2nccc(-c3cnn4ncccc34)n2)C1 | binding |  | 1 µM | 52
O=C(c1ccc(Nc2ncc(Cl)c(-c3cc4ccccc4s3)n2)cc1)N1CCC(N2CCCC2)CC1 | binding | competition with immobilised ligand | 1 µM | 6
CN(c1ccnc(CNc2nc(Nc3ccc4c(c3)CC(=O)N4)ncc2C(F)(F)F)n1)S(C)(=O)=O | cell-free assay | competition with immobilised ligand | 1 µM | 11
